Data reported in ChEMBL document CHEMBL1144880, “Identification of phenylisoxazolines as novel and viable antibacterial agents active against Gram-positive pathogens” (J Med Chem, 2003).
Converted amounts (≈) assume the structure as drawn.

Columns and labels:
Homo sapiens = organism: Homo sapiens; test: Compound was evaluated for metabolic stability via In vitro Human 5E6 cell at 25 uM concentration; format: functional
[1] = Volume distribution in Male Sprague-Dawley Rat (10.1 mg/kg iv); format: ADME, organism-based; conditions: in vivo, read-out: Vss
Outline: (§1)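 Male Sprague-Dawley rats given the compound intravenously. Intact compound in plasma was measured by HPLC-UV after protein-precipitation sample preparation.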

Escherichia coli = test: In vitro minimum inhibitory concentration (MIC) against Escherichia coli UC6674; format: functional
Outline: (§2)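 MIC determined by standard broth microdilution, defined as the lowest drug concentration (µg/mL) inhibiting visible growth.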

Moraxella catarrhalis = test: In vitro minimum inhibitory concentration (MIC) against Moraxella catarrhalis UC30610; format: functional; outline: as §2
[2] = Tmax value in Male Sprague-Dawley Rat at dose 49.4 (mg/kg po) [tmax (h)]; format: ADME, organism-based; conditions: in vivo
Outline: (§3)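 Male Sprague-Dawley rats dosed intravenously or orally. Intact compound measured in plasma by HPLC-UV after protein-precipitation sample preparation. Half-life reported as harmonic mean apparent terminal disposition half-life. Bioavailability is absolute oral bioavailability. Some comparator values are archival data.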

[3] = Plasma clearance in Male Sprague-Dawley Rat (10.1 mg/kg iv); format: ADME, organism-based; outline: as §3
Staphylococcus aureus [4] = test: In vitro minimum inhibitory concentration (MIC) against Staphylococcus aureus UC9213; format: functional; outline: as §2
[5] = Plasma clearance in Male Sprague-Dawley Rat (49.4 mg/kg po); format: ADME, organism-based; outline: as §3
Haemophilus influenzae = test: In vitro minimum inhibitory concentration (MIC) against Haemophilus influenzae UC30063; format: functional; outline: as §2
Mus musculus = test: In Vivo effective dose required for antibacterial activity in a systemic mouse infection model (SMIM) upon peroral administration against Staphylococcus aureus UC9213; format: functional; conditions: po
Outline: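 Compound was given orally at 1 and 5 h after infection. Deaths were monitored for at least 6 days, and ED50 (dose curing 50% of mice) was calculated by probit analysis.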

[6] = Harmonic mean apparent terminal disposition half-life [t1/2beta (h)] in Male Sprague-Dawley Rat at dose 49.4 (mg/kg po); format: ADME, organism-based; conditions: in vivo, read-out: T1/2 beta (converted); outline: as §3
[7] = Absolute oral bioavailability in Male Sprague-Dawley Rat (49.4 mg/kg po); format: ADME, organism-based; conditions: in vivo; outline: as §3
[8] = tested on: Staphylococcus epidermidis; test: In vitro minimum inhibitory concentration (MIC) against Staphylococcus epidermidis UC12084; format: functional; outline: as §2
Rattus norvegicus = organism: Rattus norvegicus; test: Compound was evaluated for metabolic stability via In vitro Rat 5E6 cell at 50 uM concentration; format: functional
[9] = Cmax value in Male Sprague-Dawley Rat at dose 49.4 (mg/kg po); format: ADME, organism-based; set-up: dose 49.4 mg/kg, route oral; conditions: in vivo; outline: as §3
[10] = Harmonic mean apparent terminal disposition half-life [t1/2beta (h)] in Male Sprague-Dawley Rat at dose 10.1 (mg/kg iv); format: ADME, organism-based; conditions: in vivo, read-out: T1/2 beta (converted); outline: as §3
Staphylococcus aureus [11] = test: In vitro minimum inhibitory concentration (MIC) against Staphylococcus aureus UC12673; format: functional; outline: as §2
[12] = Absolute oral bioavailability in Male Sprague-Dawley Rat (10.1 mg/kg iv); format: ADME, organism-based; conditions: in vivo; outline: as §3
Enterococcus faecalis = test: In vitro minimum inhibitory concentration (MIC) against Enterococcus faecalis UC9217; format: functional; outline: as §2
Streptococcus pneumoniae = test: In vitro minimum inhibitory concentration (MIC) against Streptococcus pneumoniae UC9912; format: functional; outline: as §2
[13] = Cmax value in Male Sprague-Dawley Rat at dose 10.1 (mg/kg iv); format: ADME, organism-based; set-up: dose 10.1 mg/kg, route intravenous; conditions: in vivo; outline: as §3
[14] = Plasma clearance in Male Sprague-Dawley Rat (10 mg/kg iv); format: ADME, organism-based; outline: as §3
[15] = Volume distribution in Male Sprague-Dawley Rat (10 mg/kg iv); format: ADME, organism-based; conditions: in vivo, read-out: Vss; outline: as §1
[16] = Oral bioavailability in rat (Sprague-Dawley) (male) (dose 10 mg/kg i.v.); format: ADME, organism-based; conditions: in vivo; outline: as §3
[17] = Oral bioavailability in rat (Sprague-Dawley) (male) (dose 25 mg/kg p.o.); format: ADME, organism-based; conditions: in vivo; outline: as §3
[18] = Harmonic mean apparent terminal disposition half-life [t1/2beta (h)] in Male Sprague-Dawley Rat at dose 10 (mg/kg iv); format: ADME, organism-based; conditions: in vivo, read-out: T1/2 beta (converted); outline: as §3
[19] = Tmax value in Male Sprague-Dawley Rat at dose 25 (mg/kg po) [tmax (h)]; format: ADME, organism-based; conditions: in vivo; outline: as §3
[20] = Cmax value in Male Sprague-Dawley Rat at dose 25 (mg/kg po); format: ADME, organism-based; set-up: dose 25 mg/kg, route oral; conditions: in vivo; outline: as §3
[21] = Cmax value in Male Sprague-Dawley Rat at dose 10 (mg/kg iv); format: ADME, organism-based; set-up: dose 10 mg/kg, route intravenous; conditions: in vivo; outline: as §3

CC(=O)NC[C@H]1CC(c2ccc(N3CCN(C(=O)CO)CC3)c(F)c2)=NO1
Remaining at 40 min (Homo sapiens): 101%
Vd [1]: 0.95 L/kg
MIC (Escherichia coli): > 16 µg/mL
MIC (Moraxella catarrhalis): 8 µg/mL (≈ 21.1 µM)
Tmax [2]: 150 min
clearance [3]: 26.2 mL/min/kg
MIC (Staphylococcus aureus [4]): 4 µg/mL (≈ 10.6 µM)
CL/F [5]: 30.8 mL/min/kg
MIC (Haemophilus influenzae): > 16 µg/mL
ED50 (Mus musculus): 9.1 mg/kg
half-life [6]: 42 min
bioavailability [7]: 86%
MIC [8]: 1 µg/mL (≈ 2.64 µM)
Remaining at 40 min (Rattus norvegicus): 100%
Cmax [9]: 6170 ng/mL
half-life [10]: 36.6 min
MIC (Staphylococcus aureus [11]): 4 µg/mL (≈ 10.6 µM)
bioavailability [12]: 100%
MIC (Enterococcus faecalis): 4 µg/mL (≈ 10.6 µM)
MIC (Streptococcus pneumoniae): 1 µg/mL (≈ 2.64 µM)
Cmax [13]: 17700 ng/mL

CC(=O)NC[C@H]1CN(c2ccc(N3CCN(C(=O)CO)CC3)c(F)c2)C(=O)O1 [EPEREZOLID]
clearance [14]: 24.9 mL/min/kg
Vd [15]: 0.99 L/kg
F [16]: 100%
bioavailability [17]: 56%
half-life [18]: 57.6 min
Tmax [19]: 79.8 min
Remaining at 40 min (Rattus norvegicus): 102%
Cmax [20]: 2260 ng/mL
Cmax [21]: 20800 ng/mL
